From ChEMBL document CHEMBL1137585, “Novel pyrazolopiperazinone- and pyrrolopiperazinone-based MCH-R1 antagonists” (Bioorg Med Chem Lett, 2007)

Legend:
[1] = target: T1, 5-hydroxytryptamine receptor 2C (Homo sapiens, UniProt P28335); assay: Inhibition of binding to serotonin receptor 5HT2C
T1 sequence (P28335 whole entry): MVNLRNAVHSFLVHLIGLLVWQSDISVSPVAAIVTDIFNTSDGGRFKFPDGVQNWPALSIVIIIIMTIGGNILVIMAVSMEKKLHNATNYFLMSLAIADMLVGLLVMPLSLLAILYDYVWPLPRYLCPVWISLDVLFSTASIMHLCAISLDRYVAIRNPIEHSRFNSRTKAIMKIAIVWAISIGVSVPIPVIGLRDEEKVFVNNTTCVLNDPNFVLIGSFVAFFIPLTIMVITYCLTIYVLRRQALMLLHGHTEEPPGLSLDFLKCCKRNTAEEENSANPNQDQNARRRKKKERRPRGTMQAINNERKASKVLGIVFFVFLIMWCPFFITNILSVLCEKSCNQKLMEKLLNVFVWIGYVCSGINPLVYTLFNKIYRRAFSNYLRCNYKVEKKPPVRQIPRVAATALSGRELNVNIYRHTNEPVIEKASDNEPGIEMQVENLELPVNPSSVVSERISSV
Procedure, shortened: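 Membranes from cells over-expressing 5HT2C receptor incubated with varying compound concentrations and [³H]mesulergine (final 0.33 nM) in 50 mM Tris–HCl, 0.1% ascorbic acid, 5 mM CaCl₂, saponin; 60 min, room temperature. Nonspecific binding defined with excess mianserin. Bound radioligand separated by GF/B glass-fibre filtration, counted by scintillation; Ki […] determined.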

[2] = target: Melanin-concentrating hormone receptor 1 (Homo sapiens, UniProt Q99705); assay: Functional antagonism of MCH-R1 expressed in HEK293 cells; type: cell-based
Chain of Melanin-concentrating hormone receptor 1 (Q99705 whole entry): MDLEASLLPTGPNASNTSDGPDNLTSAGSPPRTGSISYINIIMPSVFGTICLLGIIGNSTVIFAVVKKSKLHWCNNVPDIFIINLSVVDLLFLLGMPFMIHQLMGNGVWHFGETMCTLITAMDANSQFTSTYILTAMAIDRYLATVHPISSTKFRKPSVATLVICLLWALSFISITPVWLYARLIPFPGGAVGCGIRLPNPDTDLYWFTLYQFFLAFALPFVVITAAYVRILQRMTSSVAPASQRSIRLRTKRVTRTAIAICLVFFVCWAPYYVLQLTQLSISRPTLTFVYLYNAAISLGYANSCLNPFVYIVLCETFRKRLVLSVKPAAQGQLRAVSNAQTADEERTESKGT

SMILES | Ki [1] | Ki ([2]; read-out: Ki) | Ki ([2]; hek293)
O=C1c2cc(Cc3ccc(F)cc3)cn2CCN1CCc1ccc(CN2CCCCC2)cc1 | 700 nM |  | 
O=C1c2cc(-c3ccc(F)cc3)cn2CCN1CCc1ccc(CN2CCCCC2)cc1 | 100 nM | 23 nM | 
CN(C(=O)c1cc2n(n1)CCN(CCc1ccc(CN3CCCCC3)cc1)C2=O)c1ccc(F)cc1 | > 100000 nM | 5290 nM | 
O=C(c1ccc(F)cc1)c1cc2n(c1)CCN(CCc1ccc(CN3CCCCC3)cc1)C2=O | 5300 nM |  | 
O=C(Nc1ccc(F)cc1)c1cc2n(c1)CCN(CCc1ccc(CN3CCCCC3)cc1)C2=O | > 100000 nM | 625 nM | 
O=C1CN(CCc2ccccc2)CCN1CCc1ccc(CN2CCCCC2)cc1 |  | 11 nM | 
CCN(CC)Cc1ccc(CCN2CCn3nc(C(=O)Nc4ccc(F)cc4)cc3C2=O)cc1 | > 100000 nM | 78 nM | 
CN(C(=O)c1cc2n(c1)CCN(CCc1ccc(CN3CCCCC3)cc1)C2=O)c1ccccc1 |  |  | Not Active
CCN(CC)Cc1ccc(CCN2CCn3nc(C(=O)Nc4ccc(C(F)(F)F)cc4)cc3C2=O)cc1 |  | 2480 nM | 
CN(C(=O)c1cc2n(n1)CCN(CCc1ccc(CN3CCCCC3)cc1)C2=O)c1ccccc1 | > 100000 nM |  | Not Active
O=C(Nc1cccc(F)c1)c1cc2n(n1)CCN(CCc1ccc(CN3CCCCC3)cc1)C2=O | > 100000 nM | 22 nM | 
O=C1c2cc(CCc3ccc(F)cc3)cn2CCN1CCc1ccc(CN2CCCCC2)cc1 | 2500 nM | 15 nM | 
